Experimental findings from ChEMBL document CHEMBL1121548, “Structure-activity relationships of pyrrole amidine antiviral antibiotics. 2. Preparation of mono- and tripyrrole derivatives of congocidine” (1980) are described below.

Usually Inhibition stands for the share of the control response that was lost under treatment. By inhibition is commonly meant the drop in the measured response relative to a control, in per cent.

Molecules are shown by their SMILES.

For one experiment, the system named is BSC-1. Kind of experiment: Evaluation of titer of virus progeny produced in untreated infected cells and in cells treated with the compound by plaque assay on BSC-1 cells. Type of experiment: functional, Cercopithecidae. The arrangement: concentration or dose not given beside the values. The method in brief:
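HSV type 1-infected cell cultures were exposed to drug at the maximal nontoxic concentration. Toxicity means cell death within 2 days of drug incubation at 37 °C; the maximal nontoxic level is the concentration whose twofold increase causes toxicity. Progeny virus titer was determined by plaque assay on BSC-1 cells. Yield is expressed as a percentage of the untreated infected-cell yield (taken as 100%).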

In experiment [1] the test system is Nucleic Acid. Briefly: In vitro ability to inhibit HSV DNA polymerase activity in vitro using activated calf thymus DNA as atemplate at dose 200 ug/mL. Type of experiment: nucleic-acid assay. The following applies: herpes simplex virus.
Experiment [2] concerns Nucleic Acid. Briefly: In vitro ability to inhibit HSV DNA polymerase activity in vitro using activated calf thymus DNA as atemplate at dose 400 ug/mL. The format is nucleic-acid assay. The note with it: herpes simplex virus.
Experiment [3] concerns Nucleic Acid. Briefly: In vitro ability to inhibit HSV DNA polymerase activity in vitro using activated calf thymus DNA as atemplate at dose 50 ug/mL. The following applies: herpes simplex virus. The format is nucleic-acid assay.
Experiment [4] concerns Human alphaherpesvirus 1. Kind of experiment: In vitro ability to inhibit synthesis of herpes simplex virus (HSV) DNA in isolated nuclei at dose 400 ug/mL.
Experiment [5] relates to Human alphaherpesvirus 1. Briefly: In vitro ability to inhibit synthesis of herpes simplex virus (HSV) DNA in isolated nuclei at dose 25 ug/mL.
Experiment [6] has as its system Human alphaherpesvirus 1. Kind of experiment: In vitro ability to inhibit synthesis of herpes simplex virus (HSV) DNA in isolated nuclei at dose 100 ug/mL.
The test system of experiment [7] is Nucleic Acid. Kind of experiment: In vitro ability to inhibit HSV DNA polymerase activity in vitro using activated calf thymus DNA as atemplate at dose 25 ug/mL. The format is nucleic-acid assay. The note with it: herpes simplex virus.
For experiment [8], the system named is Human alphaherpesvirus 1. Briefly: Compound were tested for their ability to inhibit HSV replication at their maximal nontoxic concentration. The following applies: herpes simplex virus.
Experiment [9] deals with Human alphaherpesvirus 1. Briefly: In vitro ability to inhibit synthesis of herpes simplex virus (HSV) DNA in isolated nuclei at dose 50 ug/mL.
The subject of experiment [10] is Human alphaherpesvirus 1. Briefly: In vitro ability to inhibit synthesis of herpes simplex virus (HSV) DNA in isolated nuclei at dose 200 ug/mL.
Experiment [11] deals with Nucleic Acid. Kind of experiment: In vitro ability to inhibit HSV DNA polymerase activity in vitro using activated calf thymus DNA as atemplate at dose 100 ug/mL. Type of experiment: nucleic-acid assay. The note with it: herpes simplex virus.
Another experiment has as its system Human alphaherpesvirus 2. Briefly: Compound were tested for their ability to inhibit HSV replication at their maximal nontoxic concentration; 400 ug/mL of the drug was not toxic. Type of experiment: functional, organism-based. The note with it: herpes simplex virus.

With `Cl.Cl.Cn1cc(NC(=O)c2cc(NC(=O)CNC(=N)N)cn2C)cc1C(=O)NCCC(=N)N` [CONGOCIDINE], in the experiment on BSC-1, the Inhibition was determined as 98.1%. The inhibition with Nucleic Acid [1] is 90%; in the experiment with Nucleic Acid [2] it was 93%; with Nucleic Acid [3] it was 61%; in the experiment with Nucleic Acid [7], 30%; in the experiment with Nucleic Acid [11], 78%. This compound came in with an inhibition at 400 µg/mL with Human alphaherpesvirus 1 [4] of 88%. This compound also displayed an inhibition at 25 µg/mL in the experiment on Human alphaherpesvirus 1 [5] of 64%. Further, 100 µg/mL produced 61% inhibition with Human alphaherpesvirus 1 [6]. Moreover, the Concentration with Human alphaherpesvirus 1 [8] is 5 µg/mL. 50 µg/mL produced 67% inhibition in the experiment on Human alphaherpesvirus 1 [9]. The same compound showed an inhibition at 200 µg/mL with Human alphaherpesvirus 1 [10] of 71%.
`Cl.Cl.Cn1cc(NC(=O)c2cc(NC(=O)c3cc(NC=O)cn3C)cn2C)cc1C(=O)NCCC(=N)N` returned an Inhibition with BSC-1 of 99.7%. Also, the inhibition in the experiment on Nucleic Acid [1] stood at 98%; in the experiment on Nucleic Acid [2] it was 99%; with Nucleic Acid [3] it was 62%; in the experiment with Nucleic Acid [7] it was 20%; in the experiment on Nucleic Acid [11], 85%. The same compound yielded an inhibition at 400 µg/mL in the experiment on Human alphaherpesvirus 1 [4] of 98%. Testing at 25 µg/mL in the experiment on Human alphaherpesvirus 1 [5] gave an inhibition of 79%. The inhibition at 100 µg/mL in the experiment on Human alphaherpesvirus 1 [6] is 89%. The Concentration with Human alphaherpesvirus 1 [8] was 25 µg/mL. Further, the inhibition at 50 µg/mL with Human alphaherpesvirus 1 [9] is 85%. Also, the inhibition at 200 µg/mL in the experiment with Human alphaherpesvirus 1 [10] stood at 95%.
In turn, `CC(CC#N)NC(=O)c1cc(NC(=O)c2cc(NC(=O)c3cc(NC(=O)CN=C(N)N)cn3C)cn2C)cn1C.Cl` (stereo not drawn) returned an Inhibition with BSC-1 of 90.9%. In addition, the Concentration in the experiment on Human alphaherpesvirus 2 was above 400 µg/mL.
`CC(CC(=N)N)NC(=O)c1cc(NC(=O)c2cc(NC(=O)c3cc(NC(=O)CN=C(N)N)cn3C)cn2C)cn1C.Cl.Cl` (stereo not drawn) returned an Inhibition in the experiment with BSC-1 of 99.3%. Further, the inhibition stood at 96% with Nucleic Acid [1]; 97% in the experiment with Nucleic Acid [2]; 59% in the experiment on Nucleic Acid [3]; 26% in the experiment with Nucleic Acid [7]; 83% in the experiment on Nucleic Acid [11]. Besides, the inhibition at 400 µg/mL in the experiment with Human alphaherpesvirus 1 [4] turned out to be 97%. The compound further displayed an inhibition at 25 µg/mL with Human alphaherpesvirus 1 [5] of 56%. In addition, the inhibition at 100 µg/mL in the experiment with Human alphaherpesvirus 1 [6] was determined as 83%. Further, the Concentration with Human alphaherpesvirus 1 [8] stood at 10 µg/mL. The same compound gave an inhibition at 50 µg/mL in the experiment with Human alphaherpesvirus 1 [9] of 73%. Moreover, in the experiment with Human alphaherpesvirus 1 [10], at 200 µg/mL the inhibition was 91%.
The compound `Cl.Cn1cc(NC(=O)c2cc(NC(=O)c3cc(NC(=O)CN=C(N)N)cn3C)cn2C)cc1C(=O)NCCC#N` showed an Inhibition with BSC-1 of 93.14%. Also, the inhibition turned out to be 79% in the experiment on Nucleic Acid [1]; 91% with Nucleic Acid [2]; 35% in the experiment with Nucleic Acid [3]; 12% in the experiment on Nucleic Acid [7]; 68% in the experiment with Nucleic Acid [11]. For the same compound, the inhibition at 400 µg/mL in the experiment with Human alphaherpesvirus 1 [4] is 89%. In the experiment on Human alphaherpesvirus 1 [5], this compound had an inhibition at 25 µg/mL of 56%. This compound also came in with a Concentration in the experiment with Human alphaherpesvirus 1 [8] of 50 µg/mL. This compound registered an inhibition at 50 µg/mL with Human alphaherpesvirus 1 [9] of 68%. For the same compound, the inhibition at 200 µg/mL in the experiment on Human alphaherpesvirus 1 [10] was 87%.
`Cl.Cl.Cn1cc(NC(=O)c2cc(NC(=O)c3cc(NC(=O)CN=C(N)N)cn3C)cn2C)cc1C(=O)NCC(=N)N`: in the experiment on BSC-1, the Inhibition turned out to be 99.7%. The inhibition came to 99% with Nucleic Acid [1]; 99% with Nucleic Acid [2]; 83% with Nucleic Acid [3]; 39% in the experiment on Nucleic Acid [7]; 89% in the experiment on Nucleic Acid [11]. The Concentration in the experiment with Human alphaherpesvirus 1 [8] came to 100 µg/mL.
Take `Cl.Cl.Cn1cc(NC(=O)c2cc(NC(=O)c3cc(NC(=O)CN=C(N)N)cn3C)cn2C)cc1C(=O)NCCC(=N)N`: the Inhibition with BSC-1 was determined as 99.7%. In addition, the inhibition in the experiment with Nucleic Acid [1] came out at 94%; with Nucleic Acid [2], 99%; in the experiment on Nucleic Acid [3], 64%; in the experiment on Nucleic Acid [7], 25%; with Nucleic Acid [11] it was 93%. The same compound returned an inhibition at 400 µg/mL with Human alphaherpesvirus 1 [4] of 97%. The compound also had an inhibition at 25 µg/mL in the experiment on Human alphaherpesvirus 1 [5] of 78%. The same compound came in with an inhibition at 100 µg/mL with Human alphaherpesvirus 1 [6] of 92%. In addition, in the experiment with Human alphaherpesvirus 1 [8], the Concentration came to 25 µg/mL. In the experiment with Human alphaherpesvirus 1 [9], this compound displayed an inhibition at 50 µg/mL of 84%. In the experiment on Human alphaherpesvirus 1 [10], this compound had an inhibition at 200 µg/mL of 97%.
